Assay results collected from several papers.
Effect on: enzyme activity
Mode: inhibitor
BTK: Tyrosine-protein kinase BTK (BTK, Homo sapiens, UniProt Q06187)

target | test | conditions | inhibition | SMILES
BTK |  | 1 µM | < 10% | CCCS(=O)(=O)Nc1ccc(F)c(C(=O)c2c[nH]c3ncc(-c4ccc(Cl)cc4)cc23)c1F
BTK |  | 1 µM | 71% | COc1cc2ncnc(Nc3ccc(Oc4ccccc4)cc3C)c2cc1OC
BTK |  | 10 µM | 72% | Cc1ccc(Nc2nccc(N(C)c3ccc4c(C)n(C)nc4c3)n2)cc1S(N)(=O)=O
BTK |  | 10 µM | 4% | O=C(CSc1nc2nccnc2c(=O)n1CCc1ccccc1)Nc1nccs1
BTK | FRET | 10 µM | 22% | CN(C)C1CCN(CC#Cc2nn(C3CCCC3)c3nc(NCc4ccccc4)ncc23)C1 (stereo not shown)
BTK |  | 10 µM | 2.1% | CNc1cccc2cc(C(=O)Nc3ccc(C(=O)O)cc3)c(=O)[nH]c12
BTK |  | 1 µM | 65% | CN(c1ncccc1CNc1nc(Nc2ccc3c(c2)CC(=O)N3)ncc1C(F)(F)F)S(C)(=O)=O
Tyrosine-protein kinase BTK (BTK, Homo sapiens, UniProt Q06187, C481S) |  | 0.1 µM | -1.8% | CC/C(=N\NC(=O)NCc1cccc(O)c1)c1ccc(O)c(C)c1O
BTK | radiometric | 0.1 µM | 83% | CC#CC(=O)N1CCC[C@H]1c1nc(-c2ccc(C(=O)Nc3ccccn3)cc2)c2c(N)nccn12
BTK |  | 0.3 µM | 1% | CNC(=O)c1cc(Oc2ccc(NC(=O)Nc3ccc(Cl)c(C(F)(F)F)c3)cc2)ccn1
BTK |  | 2 µM | 6% | CNCc1ccc(-c2cc(-c3nc(-c4ccc(S(=O)(=O)C(C)C)cc4)cnc3N)on2)cc1
BTK |  | 10 µM | 85% | CCN(CC)CCNC(=O)c1c(C)[nH]c(/C=C2\C(=O)Nc3ccc(F)cc32)c1C
BTK | radiometric | 1 µM | 94% | CNC(=O)c1cc2c(Oc3ccc(NC(=O)C4(C(=O)Nc5ccc(F)cc5)CC4)cc3)ccnc2cc1OC
